Measured values published in ChEMBL document CHEMBL4715736, “Identification of anticancer agents based on the thieno[2,3-b]pyridine and 1H-pyrazole molecular scaffolds” (2016).

What was measured:
Format in all cases: functional
[1] = system: NCI-H460; assay: Growth inhibition of human NCI-H460 cells assessed as cell growth at 100 uM incubated for 48 hrs by sulforhodamine B assay relative to control; conditions: read-out: Activity
[2] = system: ACHN; assay: Growth inhibition of human ACHN cells assessed as cell growth at 0.01 uM incubated for 48 hrs by sulforhodamine B assay relative to control; conditions: read-out: Activity
[3] = system: IGROV-1; assay: Growth inhibition of human IGROV-1 cells assessed as cell growth at 0.1 uM incubated for 48 hrs by sulforhodamine B assay relative to control; conditions: read-out: Activity
[4] = system: BT-549; assay: Growth inhibition of human BT-549 cells assessed as cell growth at 0.1 uM incubated for 48 hrs by sulforhodamine B assay relative to control; conditions: read-out: Activity
[5] = system: SK-MEL-2; assay: Growth inhibition of human SK-MEL-2 cells assessed as cell growth at 0.1 uM incubated for 48 hrs by sulforhodamine B assay relative to control; conditions: read-out: Activity
[6] = system: OVCAR-8; assay: Growth inhibition of human OVCAR-8 cells assessed as cell growth at 0.1 uM incubated for 48 hrs by sulforhodamine B assay relative to control; conditions: read-out: Activity
[7] = system: RXF 393; assay: Growth inhibition of human RXF 393 cells assessed as cell growth at 0.01 uM incubated for 48 hrs by sulforhodamine B assay relative to control; conditions: read-out: Activity
[8] = system: HOP-62; assay: Growth inhibition of human HOP-62 cells assessed as cell growth at 0.1 uM incubated for 48 hrs by sulforhodamine B assay relative to control; conditions: read-out: Activity
[9] = system: NCI-H522; assay: Growth inhibition of human NCI-H522 cells assessed as cell growth at 0.01 uM incubated for 48 hrs by sulforhodamine B assay relative to control; conditions: read-out: Activity
[10] = system: SK-MEL-2; assay: Growth inhibition of human SK-MEL-2 cells assessed as cell growth at 100 uM incubated for 48 hrs by sulforhodamine B assay relative to control; conditions: read-out: Activity
[11] = system: MDA-MB-231; assay: Growth inhibition of human MDA-MB-231 cells assessed as cell growth at 0.01 uM incubated for 48 hrs by sulforhodamine B assay relative to control; conditions: read-out: Activity
[12] = system: ACHN; assay: Growth inhibition of human ACHN cells assessed as cell growth at 1 uM incubated for 48 hrs by sulforhodamine B assay relative to control; conditions: read-out: Activity
[13] = system: T47D; assay: Growth inhibition of human T47D cells assessed as cell growth at 0.01 uM incubated for 48 hrs by sulforhodamine B assay relative to control; conditions: read-out: Activity
[14] = system: SK-MEL-28; assay: Growth inhibition of human SK-MEL-28 cells assessed as cell growth at 100 uM incubated for 48 hrs by sulforhodamine B assay relative to control; conditions: read-out: Activity
[15] = system: K562; assay: Growth inhibition of human K562 cells assessed as cell growth at 0.1 uM incubated for 48 hrs by sulforhodamine B assay relative to control; conditions: read-out: Activity
[16] = system: NCI/ADR-RES; assay: Growth inhibition of human NCI/ADR-RES cells assessed as cell growth at 100 uM incubated for 48 hrs by sulforhodamine B assay relative to control; conditions: read-out: Activity
[17] = system: MOLT-4; assay: Growth inhibition of human MOLT-4 cells incubated for 48 hrs by sulforhodamine B assay
Outline: (§1)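 NCI60 panel at the NCI Developmental Therapeutics Program. Only compounds active in the 10 µM screen went to dose-response testing. GI50, the concentration giving 50% of maximal inhibition of proliferation, and TGI, the concentration giving total growth inhibition, were derived from the dose-response curves.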

[18] = system: UACC-62; assay: Growth inhibition of human UACC-62 cells incubated for 48 hrs by sulforhodamine B assay
Outline: (§2)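 NCI DTP 60-line human tumour panel. Dose-response curves were run only for ligands active in the initial 10 µM screen. GI50 (concentration giving 50% of maximal inhibition of proliferation) and TGI (concentration giving total growth inhibition) were derived from these curves.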

[19] = system: OVCAR-4; assay: Growth inhibition of human OVCAR-4 cells incubated for 48 hrs by sulforhodamine B assay; outline: as §2
[20] = system: IGROV-1; assay: Growth inhibition of human IGROV-1 cells assessed as cell growth at 100 uM incubated for 48 hrs by sulforhodamine B assay relative to control; conditions: read-out: Activity
[21] = system: NCI-H226; assay: Growth inhibition of human NCI-H226 cells incubated for 48 hrs by sulforhodamine B assay; outline: as §1
[22] = system: UACC-257; assay: Growth inhibition of human UACC-257 cells assessed as cell growth at 0.01 uM incubated for 48 hrs by sulforhodamine B assay relative to control; conditions: read-out: Activity
[23] = system: Malme-3M; assay: Growth inhibition of human Malme-3M cells assessed as cell growth at 0.01 uM incubated for 48 hrs by sulforhodamine B assay relative to control; conditions: read-out: Activity
[24] = system: MDA-MB-435; assay: Growth inhibition of human MDA-MB-435 cells assessed as cell growth at 1 uM incubated for 48 hrs by sulforhodamine B assay relative to control; conditions: read-out: Activity
[25] = system: COLO 205; assay: Growth inhibition of human COLO 205 cells assessed as cell growth at 0.01 uM incubated for 48 hrs by sulforhodamine B assay relative to control; conditions: read-out: Activity
Outline: (§3)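 NCI Developmental Therapeutics Program NCI60 panel. Compounds that were active in the 10 µM one-dose screen went on to dose–response testing. Growth at each concentration is expressed relative to untreated control (100%). GI50 (concentration giving 50% of maximal inhibition of proliferation) and TGI (concentration giving total growth inhibition) were derived from the curves.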

[26] = system: UO-31; assay: Growth inhibition of human UO-31 cells incubated for 48 hrs by sulforhodamine B assay; outline: as §2
[27] = system: RPMI-8226; assay: Growth inhibition of human RPMI-8226 cells assessed as cell growth at 1 uM incubated for 48 hrs by sulforhodamine B assay relative to control; conditions: read-out: Activity
[28] = system: COLO 205; assay: Growth inhibition of human COLO 205 cells assessed as cell growth at 100 uM incubated for 48 hrs by sulforhodamine B assay relative to control; conditions: read-out: Activity; outline: as §3
[29] = system: LOX IMVI; assay: Growth inhibition of human LOX IMVI cells assessed as cell growth at 100 uM incubated for 48 hrs by sulforhodamine B assay relative to control; conditions: read-out: Activity
[30] = system: A549; assay: Growth inhibition of human A549/ATCC cells incubated for 48 hrs by sulforhodamine B assay; outline: as §3
[31] = system: UACC-257; assay: Growth inhibition of human UACC-257 cells assessed as cell growth at 1 uM incubated for 48 hrs by sulforhodamine B assay relative to control; conditions: read-out: Activity
[32] = system: MDA-MB-468; assay: Growth inhibition of human MDA-MB-468 cells assessed as cell growth at 1 uM incubated for 48 hrs by sulforhodamine B assay relative to control; conditions: read-out: Activity
[33] = system: HOP-62; assay: Growth inhibition of human HOP-62 cells assessed as cell growth at 1 uM incubated for 48 hrs by sulforhodamine B assay relative to control; conditions: read-out: Activity
[34] = system: IGROV-1; assay: Growth inhibition of human IGROV-1 cells incubated for 48 hrs by sulforhodamine B assay; outline: as §1
[35] = read-out: LC50 (the source's name)

Nc1c(C(=O)Nc2ccccc2)sc2nc3c(cc12)CN(Cc1ccccc1)CC3
growth at 100 µM [1]: 8%
growth at 0.01 µM [2]: 101%
growth at 0.1 µM [3]: 98%
growth at 0.1 µM [4]: 89%
growth at 0.1 µM [5]: 95%
growth at 0.1 µM [6]: 101%
growth at 0.01 µM [7]: 96%
growth at 0.1 µM [8]: 84%
growth at 0.01 µM [9]: 89%
growth at 100 µM [10]: 4%
growth at 0.01 µM [11]: 101%
growth at 1 µM [12]: 87%
growth at 0.01 µM [13]: 99%
growth at 100 µM [14]: 28%
growth at 0.1 µM [15]: 99%
growth at 100 µM [16]: 29%
GI50 [17]: 31.3 µM
TGI [17]: > 100 µM
CC50 [17, 35]: > 100 µM
GI50 [18]: 13.9 µM
LC50 [18]: > 100 µM
TGI [18]: > 100 µM
GI50 [19]: 1.97 µM
TGI [19]: 23.1 µM
CC50 [19, 35]: > 100 µM
growth at 100 µM [20]: 32%
GI50 [21]: 4.91 µM
TGI [21]: > 100 µM
CC50 [21, 35]: > 100 µM
growth at 0.01 µM [22]: 93%
growth at 0.01 µM [23]: 87%
growth at 1 µM [24]: 68%
growth at 0.01 µM [25]: 100%
GI50 [26]: 6.14 µM
TGI [26]: > 100 µM
CC50 [26, 35]: > 100 µM
growth at 1 µM [27]: 93%
growth at 100 µM [28]: 23%
growth at 100 µM [29]: 20%
GI50 [30]: 13.9 µM
TGI [30]: > 100 µM
CC50 [30, 35]: > 100 µM
growth at 1 µM [31]: 84%
growth at 1 µM [32]: 87%
growth at 1 µM [33]: 88%
GI50 [34]: 37.8 µM
LC50 [34]: > 100 µM
TGI [34]: > 100 µM
